Test results: ChEMBL document CHEMBL4808225, “Discovery and Characterization of Selective and Ligand-Efficient DYRK Inhibitors” (J Med Chem, 2021)
≈ marks a conversion by molar mass, not a printed value. One block for each compound: values may come before it.

Columns and labels:
[1] = target: T1, Dual specificity tyrosine-phosphorylation-regulated kinase 1A (Homo sapiens, UniProt Q13627); assay: Displacement of Kinase tracer 236 from biotinylated DYRK1A (unknown origin) expressed in Escherichia coli BL21 (DE3) incubated for 1.5 hrs by TR-FRET assay
[2] = target: Cyclin-dependent kinase 2 (Homo sapiens) (UniProt P24941); assay: Inhibition of wild-type human full length CDK2 (M1 to L298 residues) expressed in bacterial expression system assessed as remaining activity at 1 uM by Kinomescan method relative to control
In short: (§1)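 KINOMEscan competition binding panel run with inhibitor at 1 μM; read-out is remaining kinase activity (percent of control).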

[3] = target: Dual specificity protein kinase CLK1 (Homo sapiens, UniProt P49759); assay: Inhibition of wild-type human full length CLK1 (M1 to I484 residues) expressed in bacterial expression system assessed as remaining activity at 1 uM by Kinomescan method relative to control; in short: as §1
[4] = target: Dual specificity tyrosine-phosphorylation-regulated kinase 1B (Homo sapiens) (UniProt Q9Y463); assay: Inhibition of wild-type human full length DYRK1B (M1 to S629 residues) expressed in bacterial expression system assessed as remaining activity at 1 uM by Kinomescan method relative to control; in short: as §1
[5] = target: Dual specificity protein kinase CLK3 (Homo sapiens) (UniProt P49761); assay: Inhibition of wild-type human full length CLK3 (M1 to R490 residues) expressed in bacterial expression system assessed as remaining activity at 1 uM by Kinomescan method relative to control; in short: as §1
[6] = target: Dual specificity protein kinase CLK2 (Homo sapiens) (UniProt P49760); assay: Inhibition of wild-type human partial length CLK2 (D144 to R498 residues) expressed in bacterial expression system assessed as remaining activity at 1 uM by Kinomescan method relative to control; in short: as §1
[7] = Metabolic stability in rat liver microsomes; assay type: ADME, Microsome; details: read-out: Stabilty
[8] = Thermodynamic solubility of the compound at pH 6.8; assay type: physicochemical; details: buffer, read-out: Therm_solubility
In short: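 Thermodynamic solubility measured at pH 6.8 in a single experiment, reported in […].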

[9] = target: T2, Dual specificity tyrosine-phosphorylation-regulated kinase 2 (Homo sapiens) (UniProt Q92630); assay: Inhibition of wild-type human full length DYRK2 (M1 to S528 residues) expressed in mammalian expression system assessed as remaining activity at 1 uM by Kinomescan method relative to control; in short: as §1
T2 sequence (whole entry): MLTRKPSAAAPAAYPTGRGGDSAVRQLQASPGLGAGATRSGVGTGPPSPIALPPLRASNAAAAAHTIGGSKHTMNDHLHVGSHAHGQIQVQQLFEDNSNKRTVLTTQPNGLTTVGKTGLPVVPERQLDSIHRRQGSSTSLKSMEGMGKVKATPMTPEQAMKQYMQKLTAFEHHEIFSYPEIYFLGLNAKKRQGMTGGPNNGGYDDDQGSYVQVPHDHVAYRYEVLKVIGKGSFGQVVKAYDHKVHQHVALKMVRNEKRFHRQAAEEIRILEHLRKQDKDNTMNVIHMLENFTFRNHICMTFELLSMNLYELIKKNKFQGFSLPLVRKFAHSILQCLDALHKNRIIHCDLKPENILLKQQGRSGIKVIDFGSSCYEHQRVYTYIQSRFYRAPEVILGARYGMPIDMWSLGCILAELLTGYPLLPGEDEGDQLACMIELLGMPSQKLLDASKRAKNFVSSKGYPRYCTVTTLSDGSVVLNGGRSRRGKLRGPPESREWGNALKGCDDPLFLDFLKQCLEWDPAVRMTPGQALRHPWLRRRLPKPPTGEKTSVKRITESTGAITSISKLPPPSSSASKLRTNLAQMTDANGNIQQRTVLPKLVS

[10] = target: Glycogen synthase kinase-3 beta (Homo sapiens) (UniProt P49841); assay: Inhibition of wild-type human full length GSK3B (M1 to T433 residues) expressed in mammalian expression system assessed as remaining activity at 1 uM by Kinomescan method relative to control; in short: as §1
[11] = Metabolic stability in human liver microsomes; assay type: ADME, Microsome; details: read-out: Stabilty
[12] = target: T1, Dual specificity tyrosine-phosphorylation-regulated kinase 1A; assay: Binding affinity to biotinylated DYRK1A (unknown origin) expressed in Escherichia coli BL21 (DE3) assessed as dissociation constant measured up to 5 min by SPR method

Dual specificity protein kinase CLK2 (Homo sapiens), sequence (P49760 whole entry, looked up, the tested form may be a part): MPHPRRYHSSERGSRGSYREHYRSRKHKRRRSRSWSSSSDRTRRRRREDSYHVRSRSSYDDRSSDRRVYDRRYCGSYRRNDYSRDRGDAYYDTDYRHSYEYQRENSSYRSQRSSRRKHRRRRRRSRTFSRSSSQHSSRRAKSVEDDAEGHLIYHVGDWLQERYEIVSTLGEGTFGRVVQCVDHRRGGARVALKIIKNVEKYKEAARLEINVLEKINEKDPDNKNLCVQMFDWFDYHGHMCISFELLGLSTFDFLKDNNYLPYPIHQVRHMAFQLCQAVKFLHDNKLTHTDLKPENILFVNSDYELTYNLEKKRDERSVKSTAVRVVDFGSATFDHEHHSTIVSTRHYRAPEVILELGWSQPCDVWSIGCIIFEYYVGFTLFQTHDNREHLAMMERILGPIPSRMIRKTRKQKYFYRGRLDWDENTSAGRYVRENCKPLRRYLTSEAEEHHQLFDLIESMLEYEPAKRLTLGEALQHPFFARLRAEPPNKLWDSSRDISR
Dual specificity protein kinase CLK3 (Homo sapiens), sequence (P49761 whole entry, looked up, the tested form may be a part): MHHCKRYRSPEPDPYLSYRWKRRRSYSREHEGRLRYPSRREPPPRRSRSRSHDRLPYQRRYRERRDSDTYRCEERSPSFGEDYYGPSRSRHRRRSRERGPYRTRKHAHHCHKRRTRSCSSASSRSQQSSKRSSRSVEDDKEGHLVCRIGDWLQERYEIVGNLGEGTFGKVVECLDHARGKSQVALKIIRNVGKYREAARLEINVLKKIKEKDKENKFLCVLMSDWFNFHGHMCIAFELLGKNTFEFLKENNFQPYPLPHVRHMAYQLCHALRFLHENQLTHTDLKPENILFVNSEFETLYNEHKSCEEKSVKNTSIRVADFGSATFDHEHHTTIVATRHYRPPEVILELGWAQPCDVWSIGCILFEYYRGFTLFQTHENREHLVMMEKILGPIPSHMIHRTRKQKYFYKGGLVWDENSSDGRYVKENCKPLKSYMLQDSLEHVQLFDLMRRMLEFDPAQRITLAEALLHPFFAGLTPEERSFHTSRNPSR
Dual specificity tyrosine-phosphorylation-regulated kinase 1B (Homo sapiens), sequence (Q9Y463 whole entry, looked up, the tested form may be a part): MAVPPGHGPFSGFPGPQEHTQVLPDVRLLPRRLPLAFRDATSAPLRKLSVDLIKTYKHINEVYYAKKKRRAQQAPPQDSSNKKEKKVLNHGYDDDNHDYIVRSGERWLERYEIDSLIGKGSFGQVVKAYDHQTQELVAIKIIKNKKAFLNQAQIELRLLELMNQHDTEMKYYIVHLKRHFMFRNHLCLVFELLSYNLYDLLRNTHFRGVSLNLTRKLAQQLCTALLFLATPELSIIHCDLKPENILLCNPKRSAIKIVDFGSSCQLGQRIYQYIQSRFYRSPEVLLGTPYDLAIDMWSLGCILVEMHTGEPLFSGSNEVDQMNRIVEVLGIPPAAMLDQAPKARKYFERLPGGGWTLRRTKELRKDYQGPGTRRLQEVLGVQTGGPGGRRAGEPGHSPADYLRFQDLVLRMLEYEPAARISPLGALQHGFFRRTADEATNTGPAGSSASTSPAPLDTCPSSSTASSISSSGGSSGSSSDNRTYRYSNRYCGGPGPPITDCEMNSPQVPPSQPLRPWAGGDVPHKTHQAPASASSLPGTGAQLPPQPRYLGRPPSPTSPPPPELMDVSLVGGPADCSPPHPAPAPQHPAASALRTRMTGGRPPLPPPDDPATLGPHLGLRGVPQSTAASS
Glycogen synthase kinase-3 beta (Homo sapiens), sequence (P49841 whole entry, looked up, the tested form may be a part): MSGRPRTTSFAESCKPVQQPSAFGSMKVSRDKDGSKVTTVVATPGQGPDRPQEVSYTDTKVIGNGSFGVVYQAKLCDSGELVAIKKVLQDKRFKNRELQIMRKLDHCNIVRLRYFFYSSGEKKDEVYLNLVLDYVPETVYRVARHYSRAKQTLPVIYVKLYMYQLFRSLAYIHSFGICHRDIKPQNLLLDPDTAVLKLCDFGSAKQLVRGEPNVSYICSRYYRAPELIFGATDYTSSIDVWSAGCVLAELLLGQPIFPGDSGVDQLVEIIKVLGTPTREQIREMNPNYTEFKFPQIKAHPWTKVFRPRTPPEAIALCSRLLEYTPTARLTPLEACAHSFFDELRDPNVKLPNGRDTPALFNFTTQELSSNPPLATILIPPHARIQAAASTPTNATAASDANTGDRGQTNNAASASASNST
Dual specificity protein kinase CLK1, sequence (P49759 whole entry, looked up, the tested form may be a part): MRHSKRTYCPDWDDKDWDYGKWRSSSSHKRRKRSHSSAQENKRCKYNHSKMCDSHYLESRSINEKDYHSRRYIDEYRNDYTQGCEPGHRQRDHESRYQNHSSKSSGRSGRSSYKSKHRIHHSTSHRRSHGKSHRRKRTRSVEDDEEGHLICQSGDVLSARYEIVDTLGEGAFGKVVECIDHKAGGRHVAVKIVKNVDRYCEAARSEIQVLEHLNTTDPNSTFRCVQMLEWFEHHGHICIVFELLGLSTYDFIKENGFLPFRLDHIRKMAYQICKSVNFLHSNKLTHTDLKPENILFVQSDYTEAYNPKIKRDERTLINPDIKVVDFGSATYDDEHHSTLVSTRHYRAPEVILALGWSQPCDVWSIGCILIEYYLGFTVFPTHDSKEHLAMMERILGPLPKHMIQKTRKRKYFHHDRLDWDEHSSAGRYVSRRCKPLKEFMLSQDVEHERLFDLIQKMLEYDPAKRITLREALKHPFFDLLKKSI

SMILES: CN(C)c1nccc(-c2cnc3cccnn23)n1
IC50 [1]: 55000 nM

SMILES: COc1ccnn2ncc(-c3ccnc(N(C)C)n3)c12
Activity [2]: 100% | IC50 [1]: 138 nM | Activity [3]: 7.8% | Activity [4]: 0.7% | Activity [5]: 83% | Activity [6]: 12% | microsomal CLint [7]: 77 µL/min/mg | solubility thermodynamic [8]: 70 µg/mL (≈ 259 µM) | Activity [9]: 24% | Activity [10]: 100% | microsomal CLint [11]: 89 µL/min/mg

SMILES: Cc1cnn2ncc(-c3ccnc(N(C)C)n3)c2c1
Activity [2]: 89% | IC50 [1]: 115 nM | Activity [3]: 15% | Activity [4]: 1.6% | Activity [5]: 76% | Activity [6]: 13% | microsomal CLint [7]: 164 µL/min/mg | solubility thermodynamic [8]: 10 µg/mL (≈ 39.3 µM) | Activity [9]: 25% | Activity [10]: 100% | microsomal CLint [11]: 160 µL/min/mg

SMILES: CC1CCN(c2nccc(-c3cnn4ncccc34)n2)C1 (single isomer, unassigned) [listing 1 of 2 here]
Activity [2]: 95% | Activity [3]: 16% | Activity [4]: 9.1% | Activity [5]: 73% | Activity [6]: 15% | Activity [9]: 25% | Activity [10]: 100%

SMILES: CN(C)c1ncc(Br)c(-c2cnn3ncccc23)n1
IC50 [1]: 1580 nM

SMILES: CN(C)c1nccc(-c2cnn3ccccc23)n1
IC50 [1]: 891 nM

Activity [2]: 100% | Activity [3]: 36% | Activity [4]: 18% | Activity [5]: 95% | Activity [6]: 72% | microsomal CLint [7]: 48 µL/min/mg | solubility thermodynamic [8]: 1920 µg/mL (≈ 6820 µM) | Activity [9]: 29% | Activity [10]: 100% | microsomal CLint [11]: 199 µL/min/mg
SMILES: N[C@H]1CCN(c2nccc(-c3cnn4ncccc34)n2)C1

SMILES: Cc1cccc(N(C)c2nccc(-c3cnn4ncccc34)n2)c1
IC50 [1]: 79.4 nM | microsomal CLint [7]: 784 µL/min/mg

SMILES: c1cnn2ncc(-c3ccnc(N4CC5(COC5)C4)n3)c2c1
IC50 [1]: 513 nM

SMILES: CN(C)c1cccc(-c2cnn3ncccc23)n1
IC50 [1]: 912 nM

SMILES: CN(C)C1CCN(c2nccc(-c3cnn4ncccc34)n2)C1 (configuration not stated)
IC50 [1]: 245 nM

SMILES: Cc1nn2ncccc2c1-c1ccnc(N(C)C)n1
IC50 [1]: 30900 nM

microsomal CLint [7]: 340 µL/min/mg | solubility thermodynamic [8]: 50 µg/mL (≈ 165 µM) | microsomal CLint [11]: 450 µL/min/mg
SMILES: CN(c1ccccc1)c1nccc(-c2cnn3ncccc23)n1

SMILES: CN(C)c1nccc(-c2ccc(=O)n(C)c2)n1
IC50 [1]: 7940 nM

SMILES: CN(C)c1cc(-c2cnn3ncccc23)ccn1
IC50 [1]: 676 nM

SMILES: CC1(C)CCN(c2nccc(-c3cnn4ncccc34)n2)C1
IC50 [1]: 427 nM

SMILES: F[C@H]1CCN(c2nccc(-c3cnn4ncccc34)n2)C1
IC50 [1]: 186 nM

SMILES: FC1CCN(c2nccc(-c3cnn4ncccc34)n2)C1 (single isomer, unassigned)
Activity [2]: 95% | IC50 [1]: 66.1 nM | Activity [3]: 48% | Activity [4]: 34% | Activity [5]: 96% | Activity [6]: 62% | microsomal CLint [7]: 130 µL/min/mg | solubility thermodynamic [8]: 40 µg/mL (≈ 141 µM) | Activity [9]: 39% | Activity [10]: 98% | microsomal CLint [11]: 296 µL/min/mg

SMILES: C[C@H]1CCN(c2nccc(-c3cnn4ncccc34)n2)C1
Activity [2]: 100% | IC50 [1]: 115 nM | Activity [3]: 17% | Activity [4]: 7.2% | Activity [5]: 88% | Activity [6]: 16% | microsomal CLint [7]: 448 µL/min/mg | solubility thermodynamic [8]: 20 µg/mL (≈ 71.3 µM) | Activity [9]: 15% | Activity [10]: 77% | microsomal CLint [11]: 378 µL/min/mg

Activity [2]: 86% | Activity [3]: 47% | Activity [4]: 10% | Activity [5]: 89% | Activity [6]: 51% | microsomal CLint [7]: 66 µL/min/mg | solubility thermodynamic [8]: 4370 µg/mL (≈ 15500 µM) | Activity [9]: 28% | Activity [10]: 100% | microsomal CLint [11]: 40 µL/min/mg
SMILES: NC1CCN(c2nccc(-c3cnn4ncccc34)n2)C1 (single isomer, unassigned)

SMILES: CC1(F)CN(c2nccc(-c3cnn4ncccc34)n2)C1
IC50 [1]: 372 nM

SMILES: COc1cnc(N(C)C)nc1-c1cnn2ncccc12
IC50 [1]: 1170 nM

SMILES: COCCCN(C)c1nccc(-c2cnn3ncccc23)n1
IC50 [1]: 219 nM

SMILES: CN(CCC(F)(F)F)c1nccc(-c2cnn3ncccc23)n1
IC50 [1]: 229 nM

SMILES: CN(C)c1nccc(-c2cnc3ccccn23)n1
IC50 [1]: 692 nM

SMILES: c1cnn2ncc(-c3ccnc(N4CC5CCCC5C4)n3)c2c1 (configuration not stated)
IC50 [1]: 1230 nM

SMILES: CNc1nccc(-c2cnn3ncccc23)n1
IC50 [1]: 182 nM | Kd [12]: 55 nM

SMILES: COc1ncc(-c2ccnc(N(C)C)n2)s1
IC50 [1]: 3980 nM

SMILES: CN(C)c1nccc(-c2cn(C)c3ncccc23)n1
IC50 [1]: 11700 nM

SMILES: COc1ccc2c(-c3ccnc(N(C)C)n3)cnn2n1
IC50 [1]: 2630 nM

SMILES: CN(C)c1ncnc(-c2cnn3ncccc23)n1
IC50 [1]: 182 nM | Kd [12]: 153 nM | microsomal CLint [7]: 105 µL/min/mg | solubility thermodynamic [8]: 50 µg/mL (≈ 207 µM) | microsomal CLint [11]: 93.6 µL/min/mg

SMILES: Cc1ccc2c(-c3ccnc(N(C)C)n3)cnn2n1
IC50 [1]: 871 nM

SMILES: CN(C)c1nccc(-c2c[nH]c3ncccc23)n1
IC50 [1]: 135 nM | microsomal CLint [7]: 234 µL/min/mg | microsomal CLint [11]: 154 µL/min/mg

SMILES: CCCN(c1nccc(-c2cnn3ncccc23)n1)C(C)C
IC50 [1]: 759 nM

SMILES: CC(C)c1cc(-c2cnn3ncccc23)nc(N(C)C)n1
IC50 [1]: 19100 nM

SMILES: CC(C)N(c1nccc(-c2cnn3ncccc23)n1)C1CC1
IC50 [1]: 1200 nM

SMILES: CN(C)c1nccc(-c2cn(C)c3cnccc23)n1
IC50 [1]: 977 nM

SMILES: c1cnn2ncc(-c3ccnc(N4CCC5CNCC54)n3)c2c1 (configuration not stated)
IC50 [1]: 1660 nM

SMILES: CN(CCCC(F)(F)F)c1nccc(-c2cnn3ncccc23)n1
IC50 [1]: 100 nM

SMILES: CCCN(CCOC)c1nccc(-c2cnn3ncccc23)n1
IC50 [1]: 316 nM

IC50 [1]: > 100000 nM
SMILES: COc1cc(-c2cnn3ncccc23)nc(N(C)C)n1

SMILES: CN(C)c1ncc(I)c(-c2cnn3ncccc23)n1
IC50 [1]: 1620 nM

SMILES: CC1CCCN1c1nccc(-c2cnn3ncccc23)n1 (configuration not stated)
Activity [2]: 100% | IC50 [1]: 110 nM | Activity [3]: 71% | Activity [4]: 81% | Activity [5]: 100% | Activity [6]: 61% | microsomal CLint [7]: 929 µL/min/mg | solubility thermodynamic [8]: 10 µg/mL (≈ 35.7 µM) | Activity [9]: 66% | Activity [10]: 92% | microsomal CLint [11]: 328 µL/min/mg

SMILES: CCn1cc(-c2ccnc(N(C)C)n2)c2cccnc21
IC50 [1]: 7760 nM

SMILES: CN(C)c1nccc(-c2c[nH]c3cnccc23)n1
IC50 [1]: 1020 nM

SMILES: c1cnn2ncc(-c3ccnc(N4CCC5(CCOC5)C4)n3)c2c1 (configuration not stated)
IC50 [1]: 269 nM

SMILES: CN(C)c1nc2c(c(-c3cnn4ncccc34)n1)COC2
IC50 [1]: 7410 nM

SMILES: CN(C)c1nc(Cl)cc(-c2cnn3ncccc23)n1
IC50 [1]: 1350 nM

SMILES: CN(C)c1ncc(Cl)c(-c2cnn3ncccc23)n1
IC50 [1]: 331 nM | Kd [12]: 963 nM

SMILES: Nc1nccc(-c2cnn3ncccc23)n1
IC50 [1]: 525 nM | Kd [12]: 134 nM

SMILES: Cc1ccnn2ncc(-c3ccnc(N(C)C)n3)c12
IC50 [1]: 724 nM

SMILES: Cc1cc(-c2cnn3ncccc23)nc(N(C)C)n1
IC50 [1]: 11700 nM

SMILES: CC1CCN(c2nccc(-c3cnn4ncccc34)n2)C1 (single isomer, unassigned) [listing 2 of 2 here]
IC50 [1]: 148 nM | microsomal CLint [7]: 184 µL/min/mg | solubility thermodynamic [8]: 50 µg/mL (≈ 178 µM) | microsomal CLint [11]: 389 µL/min/mg

SMILES: CN(C)c1nccc(-c2cnc3ncccn23)n1
Activity [2]: 86% | IC50 [1]: 158 nM | Activity [3]: 20% | Activity [4]: 6.2% | Activity [5]: 56% | Activity [6]: 31% | microsomal CLint [7]: 96 µL/min/mg | solubility thermodynamic [8]: 470 µg/mL (≈ 1960 µM) | Activity [9]: 35% | Activity [10]: 77% | microsomal CLint [11]: 154 µL/min/mg

SMILES: Cc1cnc(N(C)C)nc1-c1cnn2ncccc12
IC50 [1]: 2820 nM

SMILES: CN(C)c1ncc(C(F)(F)F)c(-c2cnn3ncccc23)n1
IC50 [1]: 12900 nM

SMILES: CC1CCN(c2nccc(-c3cnn4ncccc34)n2)C1 (configuration not stated)
IC50 [1]: 204 nM

SMILES: c1cnn2ncc(-c3ccnc(N4CC5CC5C4)n3)c2c1 (configuration not stated)
IC50 [1]: 309 nM
